# Scp1 inh = inhibitors of human Scp-1 phosphatase; Q9GZU7; Recombinant Scp1, phosphopeptide, malachite green phosphate absorbance; inhibition, % at 20 µM; 340,000 tested, 0.88% active; AID 493091;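 active = inhibition above about 50% at 20 µM, limit read from the data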;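 also: plate controls were DMSO wells with enzyme for no effect and wells lacking enzyme for full effect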
# Target sequence (Q9GZU7 76-261 limits assumed): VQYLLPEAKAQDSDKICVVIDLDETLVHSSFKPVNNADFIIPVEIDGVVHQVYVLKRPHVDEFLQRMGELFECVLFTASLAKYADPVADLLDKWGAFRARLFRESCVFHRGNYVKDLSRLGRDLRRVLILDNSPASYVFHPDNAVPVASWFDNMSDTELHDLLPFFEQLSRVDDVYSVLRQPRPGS
#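 System: SCP-1 catalytic domain; Reagent: Phospho 17-mer peptide substrate; Doses: one concentration, 20 µM, with 1.0% DMSO; Incubation: 45 min room-temperature reaction, 5 min colour, 30 min stabiliser; Signal: Phosphate-binding colour reagent, absorbance read at 630 nm.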
# STEP block = blocks human striatal-enriched tyrosine phosphatase | P54829 | inhibition, % at 20 µM | recombinant STEP, OMFP fluorogenic substrate, fluorescence | 360,000 tested, 0.25% active;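 active = inhibition at 20 µM, scaled per plate between control wells, above about 37%, limit read from the data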;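 also: 0% = DMSO with enzyme and substrate and 100% = substrate only without enzyme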
#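 System: STEP (striatal-enriched tyrosine phosphatase) enzyme, cell-free; medium: Bis-Tris pH 6.0 buffer with DTT, detergent; dosing: 20 µM, 1% DMSO; times: reaction 20 min, ambient temperature; detection: fluorescence, 480/540 nm; read-out basis: normalized % inhibition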
# LMPTP inh = blocks human LMPTP phosphatase. P24666. recombinant LMPTP-A, OMFP fluorogenic substrate, fluorescence intensity. inhibition, % at 20 µM. 360,000 tested, 0.22% active;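 active = compounds that cut the enzyme signal by at least half of the control window in the single-dose screen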;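 also: plate controls were DMSO wells with enzyme plus substrate for no effect and substrate without enzyme for full effect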
# Target sequence (P24666 whole entry, looked up): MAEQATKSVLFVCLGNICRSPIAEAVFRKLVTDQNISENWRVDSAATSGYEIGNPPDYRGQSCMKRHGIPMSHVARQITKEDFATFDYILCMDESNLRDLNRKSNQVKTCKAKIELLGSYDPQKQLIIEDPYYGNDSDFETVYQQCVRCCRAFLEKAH
#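 Buffer or medium: Bis-Tris pH 6.0, DTT, detergent; Assay system: LMPTP-A enzyme; Quantity: 0.625 nM enzyme; Detection: endpoint fluorescence intensity; Times: 50 min dark incubation at room temperature; Controls: substrate-only low control, DMSO enzyme-plus-substrate high control; Doses: single 20 µM dose; Read-out: percent inhibition versus substrate-only and uninhibited controls; Reagent: 400 µM OMFP.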
# NadD inh = blocks S. aureus nicotinate mononucleotide adenylyltransferase; purified NadD enzyme, colorimetric absorbance read-out; inhibition, % at 20 µM; 360,000 tested, 0.78% active; AID 602399; in the data active = inhibition above about 26%
# SUMO1 PPI mod = SUMO1-SIM interaction modulation | SUMO1 binding to a labelled peptide, TR-FRET, 1 h | 360,000 tested, 0.33% active | inhibition, % at 20 µM | P63165 | AID 602429; in the data active = inhibition above about 37%
# Target sequence (P63165 whole entry, looked up): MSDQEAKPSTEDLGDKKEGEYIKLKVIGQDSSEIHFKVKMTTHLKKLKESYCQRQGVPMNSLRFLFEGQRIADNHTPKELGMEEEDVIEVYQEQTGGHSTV
# DNMT1 block = blocks human DNA methyltransferase DNMT1; P26358; DNMT1 molecular beacon, Hinp1I cleavage, fluorescence; inhibition (reported as % activation of signal), % at 10 µM; 360,000 tested, 0.83% active; AID 588458; in the data active = inhibition above about 50%
# Starred values were filed as active, the others as inactive; . = not tested or not shown. An excerpt weighted towards active compounds, which were near 2.3% of everything screened.
SMILES,Scp1 inh,STEP block,LMPTP inh,NadD inh,SUMO1 PPI mod,DNMT1 block
O=C(NC1CCCC1)C(C1CC1)n1c(-c2ccnc3ccccc23)nc2ccccc21 (centres undefined),.,.,1,.,-2,.
O=S(=O)(c1ccc(OCC2CO2)cc1)c1ccc(OCC2CO2)cc1 (centres undefined),-6,-2,-1,-9,3,-4
Oc1c(Cl)cc(Cl)cc1/C=N/c1nc(-c2ccc(Cl)cc2)cs1,-4,0,1,25*,0,-15
COc1ccc(N2C(=O)Cc3c2nc(N)c(C#N)c3N)cc1,-9,4,4,-1,-11,1
CC(C)C(NC(=O)C12CC3CC(CC(C3)C1)C2)C(=O)N/N=C/C1=C(N2CCOCC2)C(=C\c2ccc([N+](=O)[O-])cc2)/CC1 (centres undefined),24,6,3,32*,-16,-4
CC(C)OCP(=O)(c1ccccc1)c1ccccc1,-4,-1,-1,5,51*,4
Cc1ccc(C(=O)ONc2ccc(N=NC(=O)c3ccccc3O)cc2)cc1,110*,77*,78*,3,-1,30
CCC(=O)Nc1ccc(S(=O)(=O)NC[C@H]2O[C@@H](n3cnc4c(=O)[nH]c(N)nc43)[C@H](O)[C@@H]2O)cc1,.,3,-1,0,3,-1
O=C(c1ccco1)N(CCC(c1ccccc1)c1ccco1)Cc1ccco1 (centres undefined),74*,9,3,45*,14,100*
C/C(=N\NS(=O)(=O)c1ccc(Cl)c([N+](=O)[O-])c1)c1cc2ccccc2o1,-13,-2,60*,2,-4,8
COc1ccc(-n2c(Cc3cccn3C)nnc2SCC(=O)NCc2ccco2)cc1,15,-1,-1,4,-1,1
CC(C)NC(=O)N(C)C[C@H]1Oc2ccc(NC(=O)Nc3ccc(C(F)(F)F)cc3)cc2C(=O)N([C@H](C)CO)C[C@@H]1C,-1,-5,0,0,2,-5
CSc1ccccc1NC(=O)CSCc1ccccc1Br,-4,2,3,-9,3,-7
COc1ccc(Cl)cc1NC(=O)CN(C)C(=O)C1COc2ccccc2O1 (centres undefined),2,1,1,-1,-8,-2
CC(=O)Nc1ccc(S(=O)(=O)NCCC(=O)OCC(=O)NNC(=O)c2ccccc2)cc1,-5,-2,0,-4,5,-4
O=c1oc2c(O)c(O)cc3c(=O)oc4c(O)c(O)cc1c4c23,96*,99*,86*,26,94*,88*
O=C(COc1ccc2c3c(c(=O)oc2c1)CCC3)Nc1ccccn1,-11,3,0,6,51*,-14
CCc1c(-c2ccc(OC)cc2)ncn1Cc1cccc(-c2ccccc2)c1,.,.,9,.,6,.
COc1ccccc1/C=N/Nc1cc(C)nc2ccc(C)cc12,3,0,1,4,7,3
Cc1cccc(C)c1NC(=O)Cn1cc(C=O)c2ccccc21,6,-6,0,-1,5,5
Cc1c(C(=O)OCC(=O)N(CC(C)C)c2c(N)n(Cc3ccccc3)c(=O)[nH]c2=O)oc2ccccc12,-2,5,-3,10,3,-9
CCOC(=O)Nc1cc2c(c(N)n1)N=C(c1ccccc1)CN2,15,0,2,-1,-42,53*
O=C(CNc1ccc2c(c1)OCO2)N/N=C\c1ccccc1Cl,-4,-3,3,17,51*,-12
COc1ccc(C2CC(c3ccccc3)=NN2C(=O)c2ccc(F)cc2)cc1 (centres undefined),-15,0,2,-8,-3,-6
O=C1C(Cc2ccccc2)Nc2ncnc(N3CCc4ccccc4C3)c2N1Cc1ccc(Cl)cc1 (centres undefined),12,1,1,63*,5,-10
SMILES,Scp1 inh,STEP block,LMPTP inh,NadD inh,SUMO1 PPI mod,DNMT1 block
O=C(CCNC(=O)c1ccc([N+](=O)[O-])cc1)Nc1ccc(F)cc1,-5,-2,-1,-2,-27,-1
Cc1cc(NC(=O)OC2CCCCC2)ccc1[N+](=O)[O-],-7,1,3,-5,-7,2
CC(C)CCNC(=O)NC(=O)COC(=O)c1cc(S(=O)(=O)N2CCOCC2)ccc1N1CCCCC1,14,4,0,-2,45*,-2
Cc1ccc(S(=O)(=O)N2CCOCC2)cc1C(=O)OCC(=O)Nc1ccc2[nH]c(=O)[nH]c2c1,1,-1,2,4,82*,2
COC(=O)[C@]12CCCCC=C1N(CCc1ccc(OC)c(OC)c1)C(=O)[C@H](CC(=O)N1CCOCC1)C2,.,.,-2,.,0,.
Nc1ccc2c(c1Cl)C(=O)c1ccc(N)c(Cl)c1C2=O,90*,99*,82*,23,109*,81*
COc1ccccc1NC(=O)c1ccc[n+]([O-])c1,-3,-1,0,0,2,1
COc1ccc(Sc2ccc(/C=C3\C(=O)NN(c4ccccc4)C3=O)o2)cc1,35,8,4,7,7,56*
N#Cc1c(SCC(=O)Nc2nccs2)sc2c(O)cc(=O)[nH]c12,68*,34,31,11,20,43
CSc1nc(NCCN(C)C)c2sc3nc(-c4ccco4)c4c(c3c2n1)CCC4,-4,1,-7,-4,9,-12
c1coc(-c2nnc(-c3ccco3)nn2)c1,71*,91*,21,9,92*,116*
Cc1ccc2nc3c(cc(C(=O)NCc4ccccc4)c(=N)n3CCCn3ccnc3)c(=O)n2c1,2,0,57*,4,-24,13
CN(C)/C=C/C(=O)c1ccc(OCCN(C)c2ccccn2)cc1,-7,-1,51*,-1,18,-1
Cn1cnnc1SC/C(O)=C(\C#N)c1nc2ccccc2[nH]1,-1,-3,-1,-4,8,1
COc1ccc(-c2csc3ncn(CC(=O)N4CCOCC4)c(=O)c23)cc1,-1,-3,-2,-4,1,1
O=C(NN=C1CCN(Cc2ccccc2)CC1)c1cc2ccccc2cc1O,2,-2,4,42*,10,29
O=C1C2CC=CCC2C(=O)N1c1nccs1 (centres undefined),-2,-1,-2,5,7,3
COc1ccc(Nc2sc(C(=O)c3ccc(Cl)cc3)c(N)c2C(=O)Nc2ccccc2OC)cc1,-35,5,2,17,-9,-29
CCOc1cc(/C=C2\C(=N)N3N=C(C)SC3=NC2=O)ccc1OCCOc1cccc(OC)c1,-8,-2,6,45*,1,-1
CCN1CCc2c(sc(NC(=S)NC(=O)c3ccccc3)c2C#N)C1,9,-3,58*,3,-1,-5
COc1cccc(C(=O)Nc2cccc(NC(=O)c3ccccc3Cl)c2)c1,-6,0,0,-3,0,-1
COc1ccccc1C(=O)Nc1nnc(-c2ccc(F)cc2)s1,3,3,6,-14,-11,2
